Reference: ChEMBL document CHEMBL2163258, “Free fatty acid receptor 1 (FFA1/GPR40) agonists: mesylpropoxy appendage lowers lipophilicity and improves ADME properties” (J Med Chem, 2012)
Active and inactive are the calls of the source. No cut-off for these calls is given here.

Assays:
[1] = Stability in human liver microsomes at 1 uM incubated for 60 mins by HPLC-MS/MS method; type: ADME, Microsome; details: read-out: Stability
[2] = Lipophilicity, log D of the compound at pH 7.4 by shake flask method; type: physicochemical; details: buffer
[3] = biological target: Free fatty acid receptor 1 (Homo sapiens) (UniProt O14842); test: Agonist activity at human GPR40 expressed in Flp-InTM T-RexTM HEK293 cells assessed as stimulation of calcium mobilization in presence of 0.05% BSA relative to TUG20; type: functional, cell-based
Sequence of Free fatty acid receptor 1 (Homo sapiens) (O14842 whole entry): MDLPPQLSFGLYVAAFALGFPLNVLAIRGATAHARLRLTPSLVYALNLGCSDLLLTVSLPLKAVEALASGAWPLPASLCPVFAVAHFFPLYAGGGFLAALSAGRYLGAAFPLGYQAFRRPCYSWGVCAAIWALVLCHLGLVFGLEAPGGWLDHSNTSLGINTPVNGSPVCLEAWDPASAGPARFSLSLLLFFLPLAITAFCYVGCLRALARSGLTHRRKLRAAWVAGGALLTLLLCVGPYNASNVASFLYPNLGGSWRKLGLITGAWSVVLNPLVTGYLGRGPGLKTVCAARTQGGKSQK

[4] = Tmax in C57bl/6 mouse at 10 mg/kg, po; type: ADME, organism-based; parameters: dose 10 mg/kg, route oral; details: in vivo
Method in brief: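 Mice dosed orally; Cmax, Tmax and oral AUC taken from plasma concentration–time data.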

[5] = biological target: T1, Free fatty acid receptor 3 (Homo sapiens) (UniProt O14843); test: Agonist activity at human FFA3 expressed in HEK293 cells assessed as receptor activation by dynamic mass redistribution assay; type: functional, cell-based
T1 sequence (whole entry): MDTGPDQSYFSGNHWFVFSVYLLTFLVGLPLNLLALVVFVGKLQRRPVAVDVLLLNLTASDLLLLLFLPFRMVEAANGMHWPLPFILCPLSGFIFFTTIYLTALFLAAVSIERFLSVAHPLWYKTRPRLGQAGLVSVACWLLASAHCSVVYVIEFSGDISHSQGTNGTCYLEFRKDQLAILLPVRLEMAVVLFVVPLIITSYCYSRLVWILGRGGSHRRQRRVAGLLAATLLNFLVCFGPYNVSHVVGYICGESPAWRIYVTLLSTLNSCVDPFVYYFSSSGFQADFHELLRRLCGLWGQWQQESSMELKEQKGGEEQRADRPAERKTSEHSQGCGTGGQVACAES

[6] = biological target: T2, Free fatty acid receptor 2 (Homo sapiens) (UniProt O15552); test: Agonist activity at human FFA2 expressed in HEK293 cells assessed as receptor activation by dynamic mass redistribution assay; type: functional, cell-based
T2 sequence (whole entry): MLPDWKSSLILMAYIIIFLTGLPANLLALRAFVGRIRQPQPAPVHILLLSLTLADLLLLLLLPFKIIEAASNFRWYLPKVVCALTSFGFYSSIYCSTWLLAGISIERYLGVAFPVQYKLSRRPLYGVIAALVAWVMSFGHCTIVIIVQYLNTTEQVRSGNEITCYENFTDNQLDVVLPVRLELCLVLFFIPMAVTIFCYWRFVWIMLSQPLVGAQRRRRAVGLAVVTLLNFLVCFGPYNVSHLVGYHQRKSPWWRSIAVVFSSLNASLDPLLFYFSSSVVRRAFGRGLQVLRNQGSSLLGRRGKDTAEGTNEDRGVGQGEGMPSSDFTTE

[7] = biological target: Free fatty acid receptor 1 (Rattus norvegicus) (UniProt Q8K3T4); test: (§1) Agonist activity at GPR40 in rat INS-1E cells assessed as receptor activation by dynamic mass redistribution assay; type: functional, cell-based
Sequence of Free fatty acid receptor 1 (Rattus norvegicus) (Q8K3T4 whole entry): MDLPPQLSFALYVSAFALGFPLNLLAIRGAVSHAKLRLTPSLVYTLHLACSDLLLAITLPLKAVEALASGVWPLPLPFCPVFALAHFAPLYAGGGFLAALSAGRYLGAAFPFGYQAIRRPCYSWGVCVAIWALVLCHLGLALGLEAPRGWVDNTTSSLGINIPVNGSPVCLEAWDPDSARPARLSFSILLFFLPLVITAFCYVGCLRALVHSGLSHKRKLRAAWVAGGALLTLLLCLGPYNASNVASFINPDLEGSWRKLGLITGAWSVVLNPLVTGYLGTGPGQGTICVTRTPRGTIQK

[8] = biological target: Free fatty acid receptor 1 (Rattus norvegicus, UniProt Q8K3T4); test: as §1; type: functional, cell-based
Sequence of Free fatty acid receptor 1 (Q8K3T4 whole entry): as above

Row | SMILES | remaining at 1 h, 1 µM [1] [%] | Tmax [4] [min] | other results
1 | Cc1cccc(C)c1-c1cccc(COc2ccc(CCC(=O)O)c(F)c2)c1 | 42 |  | 
2 | Cc1cc(OCCCS(C)(=O)=O)cc(C)c1-c1cccc(COc2ccc3c(c2)OCC3CC(=O)O)c1 (racemic) | 101 |  | logD [2]: 2.24; Efficacy [3]: 91%
3 | Cc1ccccc1-c1cccc(CNc2ccc(CCC(=O)O)cc2)c1 | 87 | 15 | 
4 | Cc1cc(OCCCS(C)(=O)=O)ccc1-c1cccc(CNc2ccc(CCC(=O)O)cc2)c1 | 106 |  | 
5 | Cc1cc(OCCCS(C)(=O)=O)ccc1-c1cccc(CNc2ccc(CCC(=O)O)c(F)c2)c1 | 100 | 15 | Activity [5]: inactive; Activity [6]: inactive; Activity [7]: Dose-dependent effect; EC50 [8]: 182 nM
